# From PubChem BioAssay
# DENV2 CPE rescue = DENV2-induced cell death inhibition; DENV2-infected cells, cytopathic effect rescue, plate reader; CPE inhibition, % at 9.99 µM; hit rate 1.7% among 350,000; AID 651640; in the data active = CPE inhibition above about 20%, passing the limit was not always enough; inconclusive = no clear call, values can overlap the other calls; tested in BHK-21 cells
# C2C12 statin = suppressors of simvastatin-induced myotoxicity in C2C12 myotubes; ATP luminescence, 48 h; scaled: DMSO 0, geranylgeraniol control 100; rescue of ATP level, % at 7.49 µM; hit rate 0.78% among 330,000;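 active = mean ATP rescue above about 67%, or every replicate alone reaching that limit, limit read from the data, passing the limit was not always enough; inconclusive = no clear call, values can overlap the other calls; inactive = mean under the limit and some replicate under it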;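 note: myotubes were challenged with 10 µM simvastatin during compound exposure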
# PGC1a acetyl inh = modulators of PGC1a acetylation; U2OS PGC1a acetylation, AlphaScreen anti-acetyl-lysine; with virally co-expressed GCN5 acetyltransferase; inhibition, % at 15.6 µM; hit rate 0.17% among 350,000; AID 651687;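 active = every replicate shows inhibition of at least 40%; inconclusive = mean inhibition at least 40% but some replicate below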
# S100A4 inh HTS = inhibitors of human S100A4 binding to myosin IIA peptide. P26447. inhibition, % at 10.7 µM. hit rate 0.14% among 360,000. S100A4/TAMRA-MyoIIA peptide fluorescence polarization;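 active = mean inhibition of at least 70% across replicates, with every replicate also reaching that level; inconclusive = mean inhibition reaches 70% but some replicates fall short; inactive = mean inhibition below 70%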
# Target sequence (P26447 whole entry, looked up): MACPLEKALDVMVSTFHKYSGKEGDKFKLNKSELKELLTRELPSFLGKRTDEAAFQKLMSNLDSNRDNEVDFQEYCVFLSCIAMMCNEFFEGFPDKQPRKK
#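 Material: human S100A4 monomer with TAMRA-labelled myosin IIA peptide; buffer or medium: HEPES pH 7.2 with CaCl2, KCl, NaCl, DTT, Triton; compound dosing: one concentration per compound; schedule: 5 min incubation before reading; benchmarks: neutral control DMSO, positive control TFP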
# SIRT5 block = sirtuin-5 (human) deacylase inhibition; Q9NXA8; Purified SirT5, succinyl-peptide AMC, trypsin-coupled fluorescence; inhibition, % at 15 µM; hit rate 1.1% among 330,000; AID 652115; in the data active = inhibition above about 15%; inconclusive = no clear call, values can overlap the other calls
# Target sequence (Q9NXA8 whole entry, looked up): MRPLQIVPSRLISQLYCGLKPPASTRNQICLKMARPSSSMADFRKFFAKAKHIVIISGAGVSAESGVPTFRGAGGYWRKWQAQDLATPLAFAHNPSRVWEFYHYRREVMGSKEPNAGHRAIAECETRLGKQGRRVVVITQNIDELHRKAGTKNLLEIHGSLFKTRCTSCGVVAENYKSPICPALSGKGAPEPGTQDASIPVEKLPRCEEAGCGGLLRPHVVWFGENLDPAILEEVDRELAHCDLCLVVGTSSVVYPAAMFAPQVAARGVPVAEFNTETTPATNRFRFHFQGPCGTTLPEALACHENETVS
# A number is an active result; n = inactive; u = inconclusive; x = not tested or not shown; ! = not confirmed by another sample. In the library only some 2.9% were active in any assay of this set; here they are far more common.
SMILES,DENV2 CPE rescue,C2C12 statin,PGC1a acetyl inh,S100A4 inh HTS,SIRT5 block
Cc1cccc(Nc2nnc(SCC(=O)c3c(N)n(C4CC4)c(=O)[nH]c3=O)s2)c1,n,n,n,n,16.0
C[C@H]1CN([C@@H](C)CO)S(=O)(=O)c2ccc(C#CCN(C)C)cc2O[C@H]1CN(C)Cc1ccccc1,n,n,n,n,n
C[C@H]1CN([C@@H](C)CO)C(=O)Cc2cc(NC(=O)CCCCCC(=O)Nc3ccccc3N)ccc2O[C@@H]1CN(C)Cc1ccc(Cl)c(Cl)c1,n,124,n,n,x
C[C@@H]1CN([C@H](C)CO)C(=O)c2cc(NC(=O)Nc3ccc(F)cc3)ccc2O[C@@H](C)CCCCO[C@H]1CN(C)C,42,n,n,n,n
C[C@@H]1CN([C@H](C)CO)C(=O)Cc2cc(NC(=O)CCCCCC(=O)Nc3ccccc3N)ccc2O[C@H]1CN(C)S(C)(=O)=O,n,n,n,n,x
CCC(=O)N1[C@H](CO)[C@@H]2c3ccccc3N(S(=O)(=O)c3ccccc3F)C[C@@H]21,n,n,n,u,n
O=C(NCc1ccco1)C(c1cccs1)N(C(=O)Cc1cccs1)c1ccccc1 (centres undefined),x,n,n,x,x
COc1ccc(C#Cc2ccc3c(c2)[C@H]2[C@H](CCN2C(=O)C2CC2)[C@@H](CO)N3)cc1,n,n,n,n,n
CC=Cc1ccc2n(c1=O)C[C@H]1[C@H](CO)[C@@H](C(=O)NC3Cc4ccccc4C3)N(CC)[C@@H]21 (mixture of isomers),n,n,x,n,n
C[C@@H]1CCCCO[C@@H](CN(C)C(=O)Cc2ccccc2)[C@H](C)CN([C@@H](C)CO)C(=O)c2cc(NC(=O)NC3CCCCC3)ccc2O1,n,x,n,x,x
O=C(O)CCCCCN1C(=O)/C(=C\c2ccc(-c3ccc(Cl)cc3)o2)SC1=S,n,133,n,n,n
CC(=O)NC[C@@H]1[C@H](c2ccc(-c3ccccc3)cc2)[C@H](CO)N1C(=O)C1CC1,76.2,n,n,n,n
C/C(=N\NC(=O)CN1CCCCC1)c1ccccc1O,n,n,44,n,n
O=c1[nH]c(Cc2ccc(F)cc2)nc2scc(-c3ccc(F)cc3)c12,n,n,n,n,21
COc1ccc(-c2ccc([C@@H]3[C@H]4CN(C(=O)C5CC5)CC(=O)N4[C@H]3CO)cc2)cc1,30.9,x,n,n,n
CC(=O)N[C@H]1C=C[C@H](CC(=O)NCc2ccc(Cl)cc2)O[C@H]1CO,32,n,n,n,n
Nc1c(Cl)cc(-c2csc(N3CCCC3c3nc4cc(Cl)c(Cl)cc4n3CCCO)n2)cc1Cl (centres undefined),n,n,x,n,n
CC(C)CC#Cc1ccc2c(c1)O[C@@H](CN(C)S(=O)(=O)c1cccc(F)c1)[C@@H](C)CN([C@@H](C)CO)S2(=O)=O,n,n,x,n,20
C[C@@H]1CCCCO[C@@H](CN(C)C(=O)Nc2ccc(C(F)(F)F)cc2)[C@H](C)CN([C@@H](C)CO)C(=O)c2cc(NS(=O)(=O)c3ccc(F)cc3)ccc2O1,60.8,x,n,n,n
O=C(C[C@@H]1C=C[C@@H](NC(=O)CN2CCOCC2)[C@H](CO)O1)NC1CCCCC1,n,n,u,n,25.8
C[C@H](CO)N1C[C@H](C)[C@@H](CN(C)S(=O)(=O)c2cn(C)cn2)Oc2ccc(NC(=O)Nc3ccc(C(F)(F)F)cc3)cc2C1=O,n,u,n,n,n
Cc1ccc(S(=O)(=O)N(C)C[C@@H]2Oc3ncc(C#Cc4cccc(F)c4)cc3C(=O)N([C@H](C)CO)C[C@@H]2C)cc1,n,100,n,n,n
O=C(Nc1ccc(F)cc1)N1CCCCN2[C@H](CO)[C@@H](c3ccc(C4=CCCCC4)cc3)[C@H]2C1,29,x,n,n,n
Cc1ccccc1-c1ccc(C2[C@@H]3CN(C(=O)Cc4ccncc4)C[C@H]2N3)cc1 (some centres undefined),86!,x,n,x,x
Cc1ccc(S(=O)(=O)Nc2ccc3c(c2)C(=O)N([C@H](C)CO)C[C@@H](C)[C@H](CN(C)S(=O)(=O)c2cccs2)OCCCC[C@H](C)O3)cc1,u,x,n,n,17
SMILES,DENV2 CPE rescue,C2C12 statin,PGC1a acetyl inh,S100A4 inh HTS,SIRT5 block
C[C@H](NC(=O)[C@@H]1CCCN1C(=O)[C@@H]1CCCN1C(=O)OC(C)(C)C)c1ccccc1,u,x,x,n,16
O=c1c2c3c(sc2nc2n1CCC2)CCCC3,n,n,n,n,n
CS(=O)(=O)N1CCc2cc(C(=O)N3CCN(c4ccccc4)CC3)ccc21,23,n,n,n,n
C=CCn1c(SCC(=O)Nc2ccc(N(C)C)cc2)nnc1-c1cccc(C)c1,x,83.6,n,x,x
COc1ccc2ccccc2c1/C=N/NC(=O)c1nnn(-c2nonc2N)c1CN(C)C,n,n,n,n,n
CCCNC(=O)Nc1ccc2c(c1)C(=O)N(C)C[C@@H](OC)[C@H](C)CN(C(=O)C1CCOCC1)[C@H](C)CO2,n,n,n,n,n
CC(NC(=O)CSCc1ccc(Br)cc1)c1ccccc1 (centres undefined),n,n,n,n,n
C[C@H]1CN([C@@H](C)CO)C(=O)c2cc(NS(=O)(=O)c3ccc(F)cc3)ccc2O[C@@H]1CN(C)Cc1ccc(Oc2ccccc2)cc1,n,n,n,n,n
CN(C)C(=O)c1ccc(-c2ccccc2[C@@H]2[C@@H](C#N)N(C(=O)C3CC3)[C@@H]2CO)cc1,40,x,x,n,n
O=C(Cc1ccncc1)NCC[C@@H]1CC[C@H](NC(=O)Nc2ccc(F)cc2)[C@@H](CO)O1,n,n,n,n,n
O=C(Cn1ncc(Cl)c(Cl)c1=O)c1ccc(Cl)cc1,x,x,85,x,x
COc1ccc(OCc2cc(C(=O)NCCN3CCCC(O)C3)no2)c(Cl)c1 (centres undefined),n,n,n,n,n
c1ccc(CCc2nc(-c3ccccc3)no2)cc1,x,n,n,x,x
CC=Cc1ccc2n(c1=O)C[C@H]1[C@H](CO)[C@@H](C(=O)NCC3CC3)[C@@H]2N1Cc1ccccc1 (mixture of isomers),n,n,x,n,n
O=C(Nc1ccc(N2CCCC2)c(Cl)c1)c1cccs1,n,n,n,n,67
CC(=O)NCCC(=O)Nc1cc(S(=O)(=O)N2CCCCC2)ccc1N1CCCCC1,n,n,n,n,n
C[C@H]1CN([C@@H](C)CO)C(=O)c2cc(C#CC3CCCCC3)cnc2O[C@H]1CN(C)S(=O)(=O)c1cccc(F)c1,n,n,n,n,n
O=S(=O)(c1cccs1)N1CCCCN2[C@H](CO)[C@H](c3ccc(C4=CCCCC4)cc3)[C@H]2C1,n,x,n,n,20
COc1ccc(NC(=O)Nc2ccc3c(c2)C(=O)N([C@H](C)CO)C[C@@H](C)[C@@H](CN(C)C(=O)C2CCCCC2)OCCCC[C@H](C)O3)cc1,46!,n,n,n,17!
CC1CN(S(=O)(=O)c2ccc(Cl)c(C(F)(F)F)c2)CC(C)O1 (centres undefined),n,n,n,n,15
COc1ccc2c3c(n(C)c2c1)[C@H](CO)N(C(=O)NC(C)C)CC31CCN(CC2CCCC2)CC1,40,x,x,n,n
